The results in this text go back to ChEMBL document CHEMBL3232893, “Design of antiviral stapled peptides containing a biphenyl cross-linker” (Bioorg Med Chem Lett, 2014).

Bridge positions count the residues as written; N and C are the ends. Square brackets hold non-standard residues; d marks the D form. Peptide text beside a SMILES is read from it. R8 = C=CCCCCCC[C@@](C)(N)C(=O)O; S5 = C=CCCC[C@](C)(N)C(=O)O

Data set [1] has as its system Human immunodeficiency virus 1. Kind of data set: Antiviral activity against HIV-1 NL4-3-HXB2 pseudovirus co-transfected with luciferase gene infected in human TZM-bl cells assessed as reduction of luciferase production after 3 days by single-cycle neutralization assay. In kind it is functional, organism-based. As to conditions: Human immunodeficiency virus 1, NL4-3-HXB2, TZM-bl, 72 h; call rule not given here. In outline: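 Single-cycle neutralization in TZM-bl cells; read-out is reduction of luciferase production. IC50 derived from dose-response.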

Data set [2] in a line: Cytotoxicity against human MT2 cells after 4 days by XTT assay. It counts as cell-based. For orientation: Tetrazolium dyes change colour on reduction, which living cells bring about.
The nature of data set [3]: Cytotoxicity against human TZM-bl cells after 3 days by XTT assay. In kind it is cell-based.
Data set [4] concerns Human immunodeficiency virus 1. Nature of the data set: Antiviral activity against HIV-1 3B infected in human MT-2 cells assessed as reduction in p24 antigen level incubated for overnight measured on fourth day post infection by multi-cycle infection assay based sandwich ELISA. The settings on record: Human immunodeficiency virus 1, 3B, MT2. It counts as functional, organism-based. A digest of the protocol:
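Multi-cycle infection in MT-2 cells; read-out is reduction of p24 levels. IC50 derived from dose-response.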
For orientation: An ELISA detects its analyte on a solid surface through an enzyme-linked reagent.

Data set [5] is described as follows: Drug uptake in human HEK293T cells assessed as increase in fluorescence at 5 uM after 2 hrs by confocal microscopy. It counts as ADME, cell-based. As to conditions: hek-293t. In outline:
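HEK293T cells were incubated with 5 μM FITC-labeled peptide at 37°C for 2 h. Intracellular fluorescence was imaged by confocal microscopy, with DIC images alongside.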

Turning to `CC[C@H](C)[C@H](NC(C)=O)C(=O)N[C@@H](CO)C(=O)N[C@@H](Cc1ccccc1)C(=O)N[C@@H]1CSCc2ccc(cc2)-c2ccc(cc2)CSC[C@@H](C(=O)N[C@@H](CCC(=O)O)C(=O)N[C@@H](CO)C(=O)NCC(=O)N[C@@H](CO)C(N)=O)NC(=O)[C@H](Cc2ccc(O)cc2)NC(=O)[C@H](Cc2ccc(O)cc2)NC(=O)[C@H](CC(=O)O)NC(=O)[C@H](C)NC(=O)[C@H](CC(C)C)NC(=O)[C@H](CCC(=O)O)NC1=O`, the half-inhibitory concentration (IC50) – broadly, the concentration that inhibits the measured activity by half – in data set [1] amounted to 1.4 µM; in data set [4], 4.1 µM. In addition, the cytotoxic concentration (CC50) (usually the concentration that lowers cell viability or growth by half) at 96 h in data set [2] was 26 µM. This compound registered a half-maximal cytotoxic concentration (CC50) at 72 h in data set [3] of more than 52 µM.
For `CC[C@H](C)[C@H](NC(C)=O)C(=O)N[C@@H](CO)C(=O)N[C@@H](Cc1ccccc1)C(=O)N[C@@H]1CSCc2ccc(cc2)-c2ccc(cc2)CSC[C@@H](C(=O)N[C@@H](CCC(=O)O)C(=O)N[C@@H](CO)C(=O)NCC(=O)N[C@@H](CO)C(N)=O)NC(=O)[C@H](C)NC(=O)[C@H](Cc2ccc(O)cc2)NC(=O)[C@H](CC(=O)O)NC(=O)[C@H](CC(C)C)NC(=O)[C@H](CC(C)C)NC(=O)[C@H](CCC(=O)O)NC1=O`, the half-maximal inhibitory concentration (IC50) came to 17.3 µM in data set [1] and 14 µM in data set [4]. In addition, the half-maximal cytotoxic concentration (CC50) at 96 h in data set [2] is more than 107 µM. The compound also gave a 50% cytotoxic concentration (CC50) at 72 h in data set [3] of more than 107 µM.
On to `CC[C@H](C)[C@H](NC(=S)Nc1ccc(-c2c3ccc(=O)cc-3oc3cc(O)ccc23)c(C(=O)O)c1)C(=O)N[C@@H](CO)C(=O)N[C@@H](Cc1ccccc1)C(=O)N[C@@H]1CSCc2ccc(cc2)-c2ccc(cc2)CSC[C@@H](C(=O)N[C@@H](CCC(=O)O)C(=O)N[C@@H](CO)C(=O)NCC(=O)N[C@@H](CO)C(=O)O)NC(=O)[C@H](Cc2ccc(O)cc2)NC(=O)[C@H](Cc2ccc(O)cc2)NC(=O)[C@H](CC(=O)O)NC(=O)[C@H](CC(C)C)NC(=O)[C@H](CC(C)C)NC(=O)[C@H](CCC(=O)O)NC1=O`, for which the Drug uptake result in data set [5] was “Active”.
As to `CC[C@H](C)[C@H](N)C(=O)N[C@@H](CO)C(=O)N[C@@H](Cc1ccccc1)C(=O)N[C@]1(C)CCCCCC/C=C\CCC[C@@](C)(C(=O)N[C@@H](CCC(=O)O)C(=O)N[C@@H](CO)C(=O)NCC(=O)N[C@@H](CO)C(=O)O)NC(=O)[C@H](Cc2ccc(O)cc2)NC(=O)[C@H](Cc2ccc(O)cc2)NC(=O)[C@H](CC(=O)O)NC(=O)[C@H](CC(C)C)NC(=O)[C@H](CC(C)C)NC(=O)[C@H](CCC(=O)O)NC1=O` (H-ISF[R8]ELLDYY[S5]ESGS-OH; staple (Z) 4-11), the results for the IC50 in data set [1] and in data set [4] were 2 µM and 1.5 µM, respectively. Further, the cytotoxic concentration (CC50) at 96 h in data set [2] is more than 189 µM. This compound also registered a CC50 at 72 h in data set [3] of more than 189 µM.
